The source made the active and inactive calls. The calls are words filed in the database; no cut-off is given here.
Assays:
[1] = Dark toxicity in human HeLa cells assessed as reduction in cell viability after 3 hrs by MTT assay; format: cell-based
Procedure, shortened: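 Compound was formulated with Cremophor EL/1,2-propanediol in PBS, filtered, and its concentration confirmed by UV-Vis. HeLa cells in DMEM with 10% FBS at 37 °C, 5% CO2 were seeded at 3×10^3 cells/well and adhered overnight. Cells were exposed to graded concentrations for 3 h without light, incubated 24 h, then MTT 0.5 mg/mL for 4 h; formazan dissolved in DMSO, A490 read.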

[2] = Drug uptake in human HeLa cells xenografted Balb/c nu/nu mouse heart at 2 mg/kg, iv measured after 3 hrs by fluorescence imaging analysis; format: ADME, organism-based; conditions: in vivo
Procedure, shortened: (§1)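 Female Balb/c nu/nu mice bore subcutaneous HeLa tumors (5×10^6 cells, right back) and received 2 mg/kg via tail vein. Living mice were imaged under isoflurane at time points (ex 680/em 720 nm, 1 s exposure). At set times mice were euthanized and heart, liver, spleen, lungs, kidneys and tumor imaged ex vivo; ROI quantified, mean ± SD, n = 3.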

HeLa [3] = assay: Phototoxicity against human HeLa cells assessed as reduction in cell viability preincubated for 3 hrs followed by 54 J/cm2 light irradiation and measured after 24 hrs by MTT assay; format: functional, cell-based; conditions: light or radiation study
Procedure, shortened: (§2)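 PS formulated in PBS containing Cremophor EL/1,2-propanediol (10:3, v:v) after THF removal, filtered, with concentration confirmed by UV-Vis. Cells were grown in DMEM with 10% FBS and seeded at 3×10^3 per well overnight. They were incubated with PS for 3 h, irradiated at λ > 590 nm, kept 24 h at 37 °C, then given MTT (0.5 mg/mL, 4 h) with DMSO solubilization and A490 read-out.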

SW480 = assay: Phototoxicity against human SW480 cells assessed as reduction in cell viability preincubated for 3 hrs followed by 54 J/cm2 light irradiation and measured after 24 hrs by MTT assay; format: functional, cell-based; conditions: SW480, light or radiation study; procedure, shortened: as §2
HeLa [4] = assay: Induction of apoptosis in human HeLa cells assessed as early apoptotic cells at 40 nM preincubated for 3 hrs followed by 54 J/cm2 light irradiation and measured after 24 hrs by Annexin-V-FITC/propidium iodide staining based flow cytometry (reference value: 0.54%); format: functional
Procedure, shortened: (§3)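 HeLa cells in six-well plates were exposed to compound for 3 h, irradiated (λ > 590 nm), and incubated 24 h at 37 °C. Cells were then harvested, washed with PBS, and stained with annexin V-FITC/PI for 20 min at room temperature before immediate flow cytometry. Untreated, unirradiated cells served as control.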

HeLa [5] = assay: Induction of apoptosis in human HeLa cells assessed as viable cells at 200 nM preincubated for 3 hrs followed by 27 J/cm2 light irradiation and measured after 24 hrs by Annexin-V-FITC/propidium iodide staining based flow cytometry (reference value: 90.74%); format: functional; conditions: light or radiation study, read-out: Activity; procedure, shortened: as §3
[6] = Drug uptake in mitochondria of human HeLa cells at 5 uM incubated for 2 hrs under dark condition by mito-tracker green FM dye based laser confocal microscopic analysis; format: ADME
Procedure, shortened: (§4)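 HeLa cells adhered overnight on glass-bottom dishes and were loaded with 5 μM compound in the dark for 2 h. After PBS washes, cells were stained with Mito-Tracker Green FM 250 nM for 30 min, Lyso-Tracker Green 160 nM for 30 min, or ER-Tracker Green 2 μM for 45 min. Confocal imaging: trackers excited at 488 nm, collected 500–560 nm; compound excited at 633 nm, collected 650–740 nm.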

[7] = Drug uptake in human HeLa cells xenografted Balb/c nu/nu mouse tumor at 2 mg/kg, iv measured after 3 hrs by fluorescence imaging analysis; format: ADME, organism-based, Neoplasm; conditions: in vivo; procedure, shortened: as §1
[8] = Drug uptake in human HeLa cells xenografted Balb/c nu/nu mouse kidney at 2 mg/kg, iv measured within 1 hr by fluorescence imaging analysis; format: ADME, organism-based; conditions: in vivo; procedure, shortened: as §1
HeLa [9] = assay: Induction of apoptosis in human HeLa cells assessed as early apoptotic cells at 200 nM preincubated for 3 hrs followed by 54 J/cm2 light irradiation and measured after 24 hrs by Annexin-V-FITC/propidium iodide staining based flow cytometry (reference value: 0.54%); format: functional; procedure, shortened: as §3
[10] = Photostability of the compound in N,N-dimethylformamide assessed as compound degradation irradiated with 90 mW/cm2 light; format: physicochemical
HeLa [11] = assay: Induction of apoptosis in human HeLa cells assessed as necrotic cells at 40 nM preincubated for 3 hrs followed by 54 J/cm2 light irradiation and measured after 24 hrs by Annexin-V-FITC/propidium iodide staining based flow cytometry (reference value: 2.8%); format: functional; procedure, shortened: as §3
[12] = Absorption property of the compound in acetonitrile assessed as absorption coefficient by UV-visible spectrophotometric method; format: physicochemical
Procedure, shortened: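 Electronic absorption spectra recorded by UV-visible spectrophotometry at room temperature. Solvents were chloroform, isopropanol, acetonitrile, DMF, and PBS buffer containing 1% Cremophor EL/1,2-propanediol (10:3, v:v). Chloroform data were referenced to the non-halogenated parent dye.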

[13] = Drug uptake in endoplasmic reticulum of human HeLa cells at 5 uM incubated for 2 hrs under dark condition by ER tracker green dye based laser confocal microscopic analysis; format: ADME, subcellular; procedure, shortened: as §4
[14] = Dark toxicity in human SW480 cells assessed as reduction in cell viability after 3 hrs by MTT assay; format: cell-based
HeLa [15] = assay: Phototoxicity against human HeLa cells assessed as reduction in cell viability at 125 nM preincubated for 2 hrs followed by 5.4 to 108 J/cm2 light irradiation and measured after 24 hrs by MTT assay; format: functional, cell-based
[16] = Toxicity in human HeLa cells xenografted Balb/c nu/nu mouse assessed as body weight loss at 2 mg/kg, iv pretreated for 15 mins followed by 54 J/cm2 light irradiation for 10 mins and measured for 24 days; format: organism-based; conditions: in vivo, 0.25 h
Procedure, shortened: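 Female Balb/c nu/nu mice (18-22 g) carried subcutaneous HeLa cells (about 5×10^6, right back) and were treated on day 7 at a tumor volume of 80-100 mm³. Five mice per group received a tail-vein dose; saline controls were also irradiated. Fifteen minutes later the tumor was irradiated once with a 75 W halogen lamp (590 nm cut-on, 90 mW/cm², 10 min), without anaesthesia. Body weight was recorded every other day.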

[17] = Induction of singlet oxygen generation in PBS containing 1% Cremophor EL/1,2-propanediol (10:3, v:v) system assessed as relative rate of DPBF degradation to MB at 1 uM irradiated with 90 mW/cm2 halogen light; format: functional
Procedure, shortened: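 Singlet oxygen generation measured with 1,3-diphenylisobenzofuran (DPBF) as scavenger. The decrease in DPBF absorbance at 411 nm was monitored over time during light irradiation, and the photodegradation rate was calculated.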

[18] = Drug uptake in human HeLa cells xenografted Balb/c nu/nu mouse liver at 2 mg/kg, iv measured within 1 hr by fluorescence imaging analysis; format: ADME, organism-based; conditions: in vivo; procedure, shortened: as §1
[19] = Photostability of the compound in isopropanol assessed as compound degradation irradiated with 90 mW/cm2 light; format: physicochemical
[20] = Drug uptake in human HeLa cells xenografted Balb/c nu/nu mouse lung at 2 mg/kg, iv measured within 1 hr by fluorescence imaging analysis; format: ADME, organism-based; conditions: in vivo; procedure, shortened: as §1
[21] = Photostability of the compound in PBS containing 1% Cremophor EL/1,2-propanediol (10:3, v:v) system assessed as compound degradation irradiated with 90 mW/cm2 light; format: physicochemical; conditions: buffer

With COc1ccc(C2=[N+]3C(=Nc4c(-c5ccccc5)cc(-c5ccc(OC)cc5)n4[B-]3(F)F)C(c3ccccc3)=C2I)cc1 the IC50 at 3 h [1] was over 50000 nM, the Drug uptake [2] was “Active” and the IC50 (HeLa [3]) was 76 nM. The IC50 (SW480) was 86 nM, the Activity (HeLa [4]) was 10.68% and the viability at 0.2 µM (HeLa [5]) was 42.9%. The Drug uptake [6] was “Active”, the Drug uptake [7] was “Active” and the Drug uptake [8] was “Active”. For the same molecule, the Activity (HeLa [9]) was 81.04%, the Stabilty [10] was “Unstable” and the Activity (HeLa [11]) was 1.73%. For the same molecule, the Activity [12] was 59300 M⁻¹ cm⁻¹, the Drug uptake [13] was “Active” and the IC50 at 3 h [14] was over 50000 nM. For the same molecule, the Activity (HeLa [15]) was “Active”, the Activity [16] was “Non-Toxic” and the fold change (FC) [17] was 2.4. For the same molecule, the Drug uptake [18] was “Active”, the Stabilty [19] was “Stable” and the Drug uptake [20] was “Active”. The Stabilty [21] was “Stable”.
